In general, IC50 refers to the point on the concentration scale where inhibition reaches its midpoint.

Entries after “also recorded” stand apart in the source; their conditions may differ. Like-named read-outs stand apart in the source and are kept apart here. Ends that are not written are not given here.

Here are results for seven compounds from article PMC3662472 (Basic research in cardiology, 2012).

Experiment [1] addresses Cx43 hemichannels (HeLa-Cx43 cells) (Mus musculus, UniProt P23242). It counts as cell-based. The conditions noted are these: for Qm (% normalized to average before peptide addition), time course: repeated Vm steps to +70 mV, n = 3; for Qm versus control / HC-mediated unitary events: concentration not given; for Qm versus control: Vm +70 mV (30 s); for Qm at steady state (reduction to, % of value before peptide): n = 5. The procedure, abridged:
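HeLa cells stably express mouse Cx43 from a CMV vector and are kept in DMEM with 20 % FBS, 2 mM glutamine and 1 μg/mL puromycin. In whole-cell clamp (1–3 MΩ pipettes, pH 7.2, 50 nM Ca2+, 1 kHz filter), peptide is pre-incubated 30 min or added during recording. Qm is integrated unitary current over each step, normalized to pre-peptide or […] control. Mean ± SEM, ANOVA/Bonferroni or t test.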

Experiment [2] deals with Cx43 hemichannels (cultured pig ventricular cardiomyocytes). It counts as cell-based. The conditions noted are these: Vm +70 mV, siCx43 n = 9, siCx43scr n = 6, MOCK n = 3, ***P < 0.001 siCx43 versus MOCK and siCx43scr.
The subject of experiment [3] is porcine Cx43 gene gja1 / Cx43 expression. Put plainly: Cx43 expression. It counts as cell-based. The conditions noted are these: cultured pig ventricular cardiomyocytes.
The subject of experiment [4] is Cx43 hemichannels (pig ventricular cardiomyocytes). Briefly: Unitary hemichannel currents in isolated pig left ventricular cardiomyocytes. The conditions noted are these: Vm −70 to +80 mV. It counts as cell-based.
The subject of a further experiment is Panx1 HCs. The conditions noted are these: 20 μM; ref [6]; cited from earlier work.
Where [5] appears, read: scrambled peptide, Vm +70 mV, HeLa-Cx43.

Cx43 hemichannels (HeLa-Cx43 cells), sequence (P23242 whole entry): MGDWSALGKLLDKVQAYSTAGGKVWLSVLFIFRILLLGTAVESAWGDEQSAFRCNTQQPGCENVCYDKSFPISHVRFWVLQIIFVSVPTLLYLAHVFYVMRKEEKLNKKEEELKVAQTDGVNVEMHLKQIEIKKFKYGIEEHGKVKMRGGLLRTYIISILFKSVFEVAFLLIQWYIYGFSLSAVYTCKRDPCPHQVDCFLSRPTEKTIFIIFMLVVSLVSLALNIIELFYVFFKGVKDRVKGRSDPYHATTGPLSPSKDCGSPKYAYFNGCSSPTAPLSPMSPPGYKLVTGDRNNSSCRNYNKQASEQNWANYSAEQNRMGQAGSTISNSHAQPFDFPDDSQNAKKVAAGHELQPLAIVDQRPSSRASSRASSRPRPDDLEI

Consider PSFDSRHCIVKYV [SGap26], for which the “inhibition of Qm at 1 mM” value in experiment [1] (1 mM, Vm +70 mV, HeLa-Cx43) is reported as “strong inhibition”. The “inhibitory effect on Qm over concentration range” value in experiment [1] (concentration range at which Gap26 displayed inhibition) was “did not exhibit inhibitory effects”. Also, the “Qm (% normalized to average before peptide addition), time course” value in experiment [1] is recorded as “around 100%”. The Qm versus control result in experiment [1] (scrambled peptide, HeLa-Cx43) is “not different from control”. The HC-mediated unitary events entry in experiment [1] (setting [5]) is listed as “did not reveal any inhibition”. Further, the “Qm decay over time” value in experiment [1] (time course, Vm steps to +70 mV, scrambled peptide) is “did not cause any Qm decay”.

Consider 5′-GAAAGAGGAGGAACUCAAA-dTdT-3′ [siCx43], for which, in experiment [2] (listed as siRNA directed against Cx43), the “Cx43 HC unitary current activity (Qm)” value is “significantly inhibited”. The “Cx43 expression, % of control (MOCK)” value in experiment [3] (*P < 0.05 versus siCx43scr and MOCK) came out at 50%. The Cx43 expression knockdown in experiment [3] (siRNA 24 h) is given as ~ 50%.

With 5′-AGAGAUACGAACAAGAGAG-3′ [siCx43^scr], in experiment [2], the “Cx43 HC unitary current activity (Qm)” value was “no effect”. For the same compound, the “effect on Cx43 expression” value in experiment [3] (scrambled siRNA) is “no effect”.

Compound VCYDKSFPISHVR [Gap26, VCYDKSFPISHVR] registered an IC50 in experiment [1] of around 81 µM. The “Qm at steady state (reduction to, % of value before peptide)” value in experiment [1] (250 μM, Vm steps −30 to +70 mV, *P < 0.05 versus SGap26) is ~ 35%.

Consider TFEPIRISITK [SGap27], for which the “effect on Qm versus concentration” value in experiment [1] (concentration dependence, Vm +70 mV, HeLa-Cx43) is on record as “did not affect Qm unless it was applied at 1 mM concentration”. For the same compound, in experiment [1], the “Qm (% normalized to average before peptide addition), time course” value is recorded as “around 100%”. Also, in experiment [1] (scrambled peptide, HeLa-Cx43), the Qm versus control result is reported as “not different from control”. Also, the HC-mediated unitary events result in experiment [1] (setting [5]) is reported as “did not reveal any inhibition”.

In turn, SRPTEKTIFII [Gap27, SRPTEKTIFII] yielded an IC50 in experiment [1] of around 161 µM. The “Qm at steady state (reduction to, % of value before peptide)” value in experiment [1] (300 μM, Vm steps to +70 mV, **P < 0.01 versus SGap27) was ~ 15%.

For `CC1(C)[C@@H](OC(=O)CCC(=O)O)CC[C@]2(C)[C@H]3C(=O)C=C4[C@@H]5C[C@@](C)(C(=O)O)CC[C@]5(C)CC[C@@]4(C)[C@]3(C)CC[C@@H]12` [carbenoxolone], the “unitary current events in cardiomyocytes” value in experiment [4] (20 μM) is reported as “not influenced; also recorded: not affected”; in experiment [4] (20 μM, listed as Carbenoxolone), “no effect”; in experiment [4] (100 μM), “acted inhibitory; also recorded: clearly inhibited the currents”. Moreover, in experiment [1] (100 μM, Vm = +70 mV, HeLa-Cx43), the unitary current activity result is recorded as “rapidly disappeared”. In addition, in the experiment on Panx1 HCs, the “block of Panx1 HCs” value is “known to block Panx1 HCs”.
